Results taken from ChEMBL document CHEMBL3124863, “Structural modifications of neuroprotective anti-Parkinsonian (-)-N6-(2-(4-(biphenyl-4-yl)piperazin-1-yl)-ethyl)-N6-propyl-4,5,6,7-tetrahydrobenzo[d]thiazole-2,6-diamine (D-264): an effort toward the improvement of in vivo efficacy of the parent molecule” (J Med Chem, 2014).
The source made the active and inactive calls. No cut-off for these calls is given here.

Columns and labels:
[1] = test system: Radical scavenging activity; test: Antioxidant activity assessed as inhibition of DPPH free radical scavenging activity; format: functional
How it was run: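 Compounds in methanol (20–250 μM solutions) mixed 1:1 with 200 μM methanolic DPPH. Shaken 25 min at 30 °C, absorbance read at 517 nm. Methanol-only wells used for background; ascorbic acid as standard. % scavenging = (control A − sample A)/control A × 100.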

Rattus norvegicus [2] = test: Antiparkinsonian activity in 6-OHDA-lesioned Sprague-Dawley rat assessed as stimulation of rotational activity at 10 umol/kg measured up to 12 hrs; format: functional, organism-based
How it was run: (§1)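 Male Sprague–Dawley rats (290–320 g) with a left medial forebrain bundle 6-OHDA lesion, confirmed by apomorphine challenge. Drug given i.p. in water/saline; vehicle controls. Contralateral (clockwise) rotations counted in a rotometry harness chamber in 30-min bins over up to 12 h. Doses 5 or 10 μmol/kg. Mean ± SEM of 3–4 rats; ANOVA with Dunnett's test.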

Rattus norvegicus [3] = test: Antiparkinsonian activity in Sprague-Dawley rat assessed as reversal of reserpine-induced akinesia at 5 umol/kg, sc administered in deionized water measured up to 400 mins; format: functional, organism-based
How it was run: (§2)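 Male Sprague–Dawley rats (220–225 g) given reserpine 5 mg/kg s.c. 18 h before test drug. After 1 h acclimatization, drug given at 5 μmol/kg (i.p., or s.c. for ropinirole). Horizontal activity counted by infrared beam breaks for 6 h in 30-min intervals, compared with reserpine controls. n = 4; ANOVA with Dunnett's test.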

D(2) dopamine receptor [4] = target: D(2) dopamine receptor (Rattus norvegicus, UniProt P61169); test: Displacement of [3H]spiroperidol from rat dopamine D2L receptor expressed in HEK293 cells; format: cell-based
D(2) dopamine receptor (Rattus norvegicus, UniProt P61169), sequence (P61169 whole entry): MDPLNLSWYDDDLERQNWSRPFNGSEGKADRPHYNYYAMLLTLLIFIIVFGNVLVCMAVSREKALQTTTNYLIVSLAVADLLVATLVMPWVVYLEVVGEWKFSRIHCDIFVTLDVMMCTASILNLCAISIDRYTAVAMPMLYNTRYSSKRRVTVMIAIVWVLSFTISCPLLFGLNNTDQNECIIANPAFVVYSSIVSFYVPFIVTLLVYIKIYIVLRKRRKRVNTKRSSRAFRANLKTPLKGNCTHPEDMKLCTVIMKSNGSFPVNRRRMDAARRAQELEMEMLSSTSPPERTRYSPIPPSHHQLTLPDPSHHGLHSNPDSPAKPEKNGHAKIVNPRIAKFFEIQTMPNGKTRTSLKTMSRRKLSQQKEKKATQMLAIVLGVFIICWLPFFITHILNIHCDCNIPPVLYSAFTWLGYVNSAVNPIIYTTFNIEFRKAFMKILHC
How it was run: (§3)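 Inhibition of [3H]spiroperidol (16.2 Ci/mmol) binding to rat D2 or D3 receptors expressed in HEK-293 cells. Buffer contains 0.9% NaCl; "high [radioligand]" protocol. IC50 converted to Ki by Cheng–Prusoff. Means ± SEM of 3–6 experiments, each in triplicate.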

D(3) dopamine receptor [5] = target: D(3) dopamine receptor (Rattus norvegicus, UniProt P19020); test: Displacement of [3H]spiroperidol from rat dopamine D3 receptor expressed in HEK293 cells; format: cell-based; how it was run: as §3
D(3) dopamine receptor (Rattus norvegicus, UniProt P19020), sequence (P19020 whole entry): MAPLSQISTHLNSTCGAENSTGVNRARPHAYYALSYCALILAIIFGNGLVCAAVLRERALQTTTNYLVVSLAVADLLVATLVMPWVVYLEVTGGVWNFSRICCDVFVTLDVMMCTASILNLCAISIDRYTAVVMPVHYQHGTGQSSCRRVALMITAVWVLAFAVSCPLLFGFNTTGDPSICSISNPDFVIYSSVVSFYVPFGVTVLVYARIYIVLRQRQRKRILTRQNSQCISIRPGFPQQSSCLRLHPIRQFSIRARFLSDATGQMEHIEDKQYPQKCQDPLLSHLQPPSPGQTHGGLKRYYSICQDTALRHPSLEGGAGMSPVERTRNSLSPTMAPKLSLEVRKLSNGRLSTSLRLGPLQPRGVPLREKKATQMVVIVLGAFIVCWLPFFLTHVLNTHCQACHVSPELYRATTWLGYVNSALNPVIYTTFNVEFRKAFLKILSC

Rattus norvegicus [6] = organism: Rattus norvegicus; test: Selectivity ratio of Ki for rat dopamine D2L receptor to Ki for rat dopamine D3 receptor; how it was run: as §3
Rattus norvegicus [7] = test: Antiparkinsonian activity in Sprague-Dawley rat assessed as reversal of reserpine-induced akinesia at 5 umol/kg, ip administered in deionized water measured up to 400 mins; format: functional, organism-based; how it was run: as §2
Rattus norvegicus [8] = test: Antiparkinsonian activity in 6-OHDA-lesioned Sprague-Dawley rat assessed as stimulation of rotational activity at 2.5 umol/kg measured for 5 hrs in presence of haloperidol; format: functional, organism-based
MN9D [9] = test: Neuroprotective activity in mouse MN9D cells assessed as protection against MPP+-induced toxicity pretreated for 1 hr followed by MPP+-challenge measured after 24 hrs by MTT assay; format: functional, cell-based
How it was run: (§4)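 MN9D mouse dopaminergic hybridoma cells seeded at 1 × 10^4 per well on poly-L-lysine and equilibrated 40 h. Pretreated 1 h with compound (0.001–20 μM), then cotreated with 100 μM MPP+ for 24 h at 37 °C. Viability by MTT (0.5 mg/mL final, 3 h), formazan in DMSO/methanol, A570–A690. Means ± SD of three experiments in 4–6 replicates; ANOVA with Tukey's test.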

Rattus norvegicus [10] = test: Antiparkinsonian activity in Sprague-Dawley rat assessed as reversal of reserpine-induced akinesia at 5 umol/kg, ip administered in 10% beta-hydroxy cyclodextrin solution measured up to 400 mins; format: functional, organism-based; how it was run: as §2
Rattus norvegicus [11] = test: Antiparkinsonian activity in 6-OHDA-lesioned Sprague-Dawley rat assessed as stimulation of rotational activity at 9.28 mg/kg, ip measured for 10 hrs; format: functional, organism-based; design: dose 9.28 mg/kg; how it was run: as §1
D(3) dopamine receptor [12] = target: D(3) dopamine receptor (Homo sapiens, UniProt P35462); test: Agonist activity at human dopamine D3 receptor expressed in CHO cells assessed as stimulation of [35S]GTPgammaS binding; format: functional, cell-based
D(3) dopamine receptor (Homo sapiens, UniProt P35462), sequence (P35462 whole entry): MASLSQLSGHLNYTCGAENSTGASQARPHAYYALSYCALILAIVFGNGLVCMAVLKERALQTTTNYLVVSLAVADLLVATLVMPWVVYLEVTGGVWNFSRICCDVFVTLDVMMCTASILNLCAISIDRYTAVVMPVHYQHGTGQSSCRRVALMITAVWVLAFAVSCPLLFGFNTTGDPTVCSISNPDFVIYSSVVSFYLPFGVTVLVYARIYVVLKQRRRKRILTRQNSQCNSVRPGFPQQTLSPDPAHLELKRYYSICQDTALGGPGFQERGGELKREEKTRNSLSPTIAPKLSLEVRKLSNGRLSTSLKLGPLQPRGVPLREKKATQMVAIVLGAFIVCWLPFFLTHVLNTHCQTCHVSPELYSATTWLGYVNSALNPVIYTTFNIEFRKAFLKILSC

Rattus norvegicus [13] = test: Antiparkinsonian activity in 6-OHDA-lesioned Sprague-Dawley rat assessed as stimulation of rotational activity at 4.64 mg/kg, ip measured for 7 hrs; format: functional, organism-based; design: dose 4.64 mg/kg; how it was run: as §1
Homo sapiens = organism: Homo sapiens; test: Selectivity ratio of EC50 for human dopamine D2 receptor to EC50 for human dopamine D3 receptor
D(2) dopamine receptor [14] = target: T1, D(2) dopamine receptor (Homo sapiens, UniProt P14416); test: Agonist activity at human dopamine D2 receptor expressed in CHO cells assessed as stimulation of [35S]GTPgammaS binding; format: functional, cell-based
T1 sequence (P14416 whole entry): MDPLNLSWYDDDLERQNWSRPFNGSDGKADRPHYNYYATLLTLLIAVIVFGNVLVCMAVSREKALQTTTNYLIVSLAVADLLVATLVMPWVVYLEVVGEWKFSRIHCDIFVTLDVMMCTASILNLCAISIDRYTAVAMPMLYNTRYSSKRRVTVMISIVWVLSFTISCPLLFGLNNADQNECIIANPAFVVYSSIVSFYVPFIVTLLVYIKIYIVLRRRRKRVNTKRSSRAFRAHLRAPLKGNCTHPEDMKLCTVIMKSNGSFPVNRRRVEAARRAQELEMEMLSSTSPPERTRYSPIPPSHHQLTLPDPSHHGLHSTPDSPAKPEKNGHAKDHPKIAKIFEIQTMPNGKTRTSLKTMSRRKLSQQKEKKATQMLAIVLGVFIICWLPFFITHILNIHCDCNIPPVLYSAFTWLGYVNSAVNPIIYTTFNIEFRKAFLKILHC
How it was run: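 [35S]GTPγS (1250 Ci/mmol) binding stimulated in CHO cells expressing human D2. EC50 is the concentration giving half-maximal stimulation. Means ± SEM of 3–6 experiments, each in triplicate.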

D(2) dopamine receptor [15] = target: T1, D(2) dopamine receptor; test: Agonist activity at human dopamine D2 receptor expressed in CHO cells assessed as stimulation of [35S]GTPgammaS binding relative to dopamine; format: functional, cell-based
How it was run: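 [35S]GTPγS (1250 Ci/mmol) binding stimulated in CHO cells expressing human D2. EC50 is the concentration giving half-maximal stimulation. […] Means ± SEM of 3–6 experiments, each in triplicate.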

Rattus norvegicus [16] = test: Antiparkinsonian activity in 6-OHDA-lesioned Sprague-Dawley rat assessed as stimulation of rotational activity measured as time required to reach peak effect at 9.28 mg/kg, ip; format: functional; details: route intraperitoneal; how it was run: as §1
Rattus norvegicus [17] = test: Antiparkinsonian activity in 6-OHDA-lesioned ip dosed Sprague-Dawley rat assessed as stimulation of rotational activity measured up to 12 hrs; format: functional, organism-based; how it was run: as §1
Rattus norvegicus [18] = test: Antiparkinsonian activity in 6-OHDA-lesioned Sprague-Dawley rat assessed as stimulation of rotational activity measured as time required to reach peak effect at 6.56 mg/kg, ip; format: functional; details: route intraperitoneal; how it was run: as §1
D(2) dopamine receptor [19] = target: T1, D(2) dopamine receptor; test: Agonist activity at human dopamine D2 receptor expressed in CHO cells assessed as stimulation of [35S]GTPgammaS binding relative to dopamine
Rattus norvegicus [20] = test: Antiparkinsonian activity in 6-OHDA-lesioned Sprague-Dawley rat assessed as stimulation of rotational activity at 6.56 mg/kg, ip measured for 10 hrs; format: functional, organism-based; design: dose 6.56 mg/kg; how it was run: as §1
MN9D [21] = test: Neuroprotective activity in mouse MN9D cells assessed as protection against MPP+-induced toxicity at 0.001 to 20 uM pretreated for 1 hr followed by MPP+-challenge measured after 24 hrs by MTT assay; format: functional, cell-based; how it was run: as §4
Rattus norvegicus [22] = test: Antiparkinsonian activity in 6-OHDA-lesioned Sprague-Dawley rat assessed as stimulation of rotational activity at 3.28 mg/kg, ip measured for 7 hrs; format: functional, organism-based; design: dose 3.28 mg/kg; how it was run: as §1
D(2) dopamine receptor [23] = target: T1, D(2) dopamine receptor; test: Agonist activity at human dopamine D2 receptor expressed in CHO cells assessed as stimulation of [35S]GTPgammaS binding

SMILES | Ki (D(2) dopamine receptor [4]) | Ki (D(3) dopamine receptor [5]) | Ratio Ki (Rattus norvegicus [6]) | inhibition [1] | other results
CCCN(CCC)CCc1cccc2c1CC(=O)N2 |  |  |  | Dose-dependent effect | Activity (Rattus norvegicus [2]): Active; Activity (Rattus norvegicus [3]): Active
CCCN(CCN1CCN(c2ccc(-c3ccc(O)cc3)cc2)CC1)C1CCc2nc(N)sc2C1 (racemic) | 230 nM | 1.17 nM | 196 |  | 
O=C1O[C@H]([C@@H](O)CO)C(O)=C1O |  |  |  | Dose-dependent effect | 
CCCN(CCN1CCN(c2ccc(-c3ccccc3)cc2)CC1)[C@H]1CCc2nc(N)sc2C1 |  |  |  | Dose-dependent effect | Activity (Rattus norvegicus [7]): inactive; Activity (Rattus norvegicus [8]): inactive; Activity (MN9D [9]): Dose-dependent effect; Activity (Rattus norvegicus [10]): Active
CCCN(CCCCN1CCN(c2ccc(-c3cccc(O)c3)cc2)CC1)C1CCc2nc(N)sc2C1 (racemic) | 567 nM | 9.43 nM | 60 |  | 
CCCN(CCN1CCN(C(=O)c2ccc(-c3ccccc3)cc2)CC1)C1CCc2nc(N)sc2C1 (racemic) | 1670 nM | 9.58 nM | 174 |  | 
CCCN(CCN1CCN(c2ccc(-c3cccc(O)c3)cc2)CC1)[C@@H]1CCc2nc(N)sc2C1 | 1510 nM | 19.7 nM | 76 |  | 
CCCN(CCN1CCN(c2ccc(-c3ccc(OC)cc3)cc2)CC1)C1CCc2nc(N)sc2C1 (racemic) | 213 nM | 1.41 nM | 151 |  | 
CCCN(CCN1CCN(c2ccc(-c3ccccc3O)cc2)CC1)C1CCc2nc(N)sc2C1 (racemic) | 208 nM | 1.8 nM | 115 |  | 
CCCN(CCN1CCN(c2ccc(-c3cccc(O)c3)cc2)CC1)[C@H]1CCc2nc(N)sc2C1 | 369 nM | 1.73 nM | 213 | Dose-dependent effect | Activity (Rattus norvegicus [11]): Active; Activity (Rattus norvegicus [7]): Active; EC50 (D(3) dopamine receptor [12]): 0.1 nM; Activity (MN9D [9]): Dose-dependent effect; Activity (Rattus norvegicus [13]): Active; Ratio EC50 (Homo sapiens): 159; EC50 (D(2) dopamine receptor [14]): 15.9 nM; Emax (D(2) dopamine receptor [15]): 116%; Time (Rattus norvegicus [16]): 7.5 h; Activity (Rattus norvegicus [17]): Dose-dependent effect
CCCN(CCN1CCN(c2ccc(-c3cccc(OC)c3)cc2)CC1)[C@H]1CCc2nc(N)sc2C1 | 343 nM | 2.33 nM | 147 | Dose-dependent effect | Activity (Rattus norvegicus [7]): Active; EC50 (D(3) dopamine receptor [12]): 3.42 nM; Time (Rattus norvegicus [18]): 7.5 h; Emax (D(2) dopamine receptor [19]): 105%; Ratio EC50 (Homo sapiens): 10.8; Activity (Rattus norvegicus [20]): Active; Activity (MN9D [21]): inactive; Activity (Rattus norvegicus [17]): Dose-dependent effect; Activity (Rattus norvegicus [22]): Active; EC50 (D(2) dopamine receptor [23]): 36.8 nM

Continued by falling Ki (D(2) dopamine receptor [4]), values first:

Ki (D(2) dopamine receptor [4]) | Ki (D(3) dopamine receptor [5]) | Ratio Ki (Rattus norvegicus [6]) | SMILES | inhibition [1] | other results
13100 nM | 67 nM | 196 | CCCN(CCN1CCN(c2ccc(-c3cccc(O)c3)cc2)CC1)C1CCc2nc(N)ncc2C1 (racemic) |  | 
735 nM | 3.65 nM | 201 | CCCN(CCN1CCN(c2ccc(-c3ccccc3)cc2)CC1)C1CCc2nc(N)ncc2C1 (racemic) |  | 
464 nM | 2.11 nM | 220 | CCCN(CCN1CCN(c2ccc(-c3cccc(OC)c3)cc2)CC1)C1CCc2nc(N)sc2C1 (racemic) |  | 
347 nM | 1.2 nM | 289 | CCCN(CCN1CCN(c2ccc(-c3cccc(O)c3)cc2)CC1)C1CCc2nc(N)sc2C1 (racemic) |  | 
274 nM | 3.57 nM | 78 | CCCN(CCN1CCN(c2ccc(-c3ccccc3OC)cc2)CC1)C1CCc2nc(N)sc2C1 (racemic) |  | 
70.6 nM | 2.35 nM | 30 | CCCN(CCN1CCN(c2ccc(-c3ccccc3)cc2O)CC1)C1CCc2nc(N)sc2C1 (racemic) |  | 
27.8 nM | 0.77 nM | 36 | CCCN(CCN1CCN(c2ccc(-c3cccc(O)c3)cc2)CC1)[C@H]1CCc2c(O)cccc2C1 | Dose-dependent effect | 
